Source: ChEMBL document CHEMBL2062453, “Lead optimization through VLAK protocol: new annelated pyrrolo-pyrimidine derivatives as antitumor agents” (2012)

Tests used:
Assay type in all cases: functional
[1] = test system: SF-539; assay: Cytotoxicity against human SF539 cells assessed as cell growth at 10 uM after 48 hrs by SRB assay relative to control; details: SF-539, 48 h, read-out: Activity
[2] = test system: Malme-3M; assay: Cytotoxicity against human MALME-3M cells assessed as cell growth at 10 uM after 48 hrs by SRB assay relative to control; details: read-out: Activity
Summary of the method: (§1)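 NCI primary screen of about 60 human tumour lines. Cells inoculated and preincubated, then a single test concentration added and cultures incubated 48 h. Result given as percent growth (G%) of treated versus untreated control cells.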

[3] = test system: RXF 393; assay: Cytotoxicity against human RXF393 cells assessed as cell growth at 10 uM after 48 hrs by SRB assay relative to control; details: RXF 393, 48 h, read-out: Activity
[4] = test system: NCI/ADR-RES; assay: Cytotoxicity against human NCI/ADR-RES cells assessed as cell growth at 10 uM after 48 hrs by SRB assay relative to control; details: read-out: Activity
[5] = test system: SF-295; assay: Cytotoxicity against human SF295 cells assessed as cell growth at 10 uM after 48 hrs by SRB assay relative to control; details: SF-295, 48 h, read-out: Activity
[6] = test system: RPMI-8226; assay: Cytotoxicity against human RPMI8226 cells assessed as cell growth at 10 uM after 48 hrs by SRB assay relative to control; details: RPMI-8226, 48 h, read-out: Activity
[7] = test system: SNB-75; assay: Cytotoxicity against human SNB75 cells assessed as cell growth at 10 uM after 48 hrs by SRB assay relative to control; details: SNB-75, 48 h, read-out: Activity
[8] = test system: UO-31; assay: Cytotoxicity against human UO31 cells assessed as cell growth at 10 uM after 48 hrs by SRB assay relative to control; details: UO-31, 48 h, read-out: Activity
Summary of the method: (§2)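 NCI single-dose primary screen across about 60 human tumour lines. Each line was inoculated and preincubated on microtiter plates, then exposed to one concentration of agent for 48 h. Growth is reported as percent growth (G%) of treated cells versus untreated control cells.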

[9] = test system: NCI-H522; assay: Cytotoxicity against human NCI-H522 cells assessed as cell growth at 10 uM after 48 hrs by SRB assay relative to control; details: NCI-H522, 48 h, read-out: Activity
[10] = test system: NCI-H322M; assay: Cytotoxicity against human NCI-H322M cells assessed as cell growth at 10 uM after 48 hrs by SRB assay relative to control; details: read-out: Activity
[11] = test system: SK-MEL-2; assay: Cytotoxicity against human SK-MEL-2 cells assessed as cell growth at 10 uM after 48 hrs by SRB assay relative to control; details: SK-MEL-2, 48 h, read-out: Activity
[12] = test system: CAKI-1; assay: Cytotoxicity against human Caki1 cells assessed as cell growth at 10 uM after 48 hrs by SRB assay relative to control; details: CAKI-1, 48 h, read-out: Activity; summary of the method: as §1
[13] = test system: OVCAR-3; assay: Cytotoxicity against human OVCAR3 cells assessed as cell growth at 10 uM after 48 hrs by SRB assay relative to control; details: OVCAR-3, 48 h, read-out: Activity
[14] = test system: DU-145; assay: Cytotoxicity against human DU145 cells assessed as cell growth at 10 uM after 48 hrs by SRB assay relative to control; details: DU-145, 48 h, read-out: Activity; summary of the method: as §1
[15] = test system: A498; assay: Cytotoxicity against human A498 cells assessed as cell growth at 10 uM after 48 hrs by SRB assay relative to control; details: A498, 48 h, read-out: Activity; summary of the method: as §1
[16] = test system: CCRF-CEM; assay: Cytotoxicity against human CCRF-CEM cells assessed as cell growth at 10 uM after 48 hrs by SRB assay relative to control; details: read-out: Activity; summary of the method: as §1
[17] = test system: HL-60(TB); assay: Cytotoxicity against human HL-60(TB) cells assessed as cell growth at 10 uM after 48 hrs by SRB assay relative to control; details: HL-60, 48 h, read-out: Activity
[18] = test system: HCC 2998; assay: Cytotoxicity against human HCC2998 cells assessed as cell growth at 10 uM after 48 hrs by SRB assay relative to control; details: HCC 2998, 48 h, read-out: Activity; summary of the method: as §1
[19] = test system: K562; assay: Cytotoxicity against human K562 cells assessed as cell growth at 10 uM after 48 hrs by SRB assay relative to control; details: K562, 48 h, read-out: Activity; summary of the method: as §1
[20] = test system: KM12; assay: Cytotoxicity against human KM12 cells assessed as cell growth at 10 uM after 48 hrs by SRB assay relative to control; details: KM12, 48 h, read-out: Activity; summary of the method: as §1
[21] = test system: OVCAR-8; assay: Cytotoxicity against human OVCAR8 cells assessed as cell growth at 10 uM after 48 hrs by SRB assay relative to control; details: OVCAR-8, 48 h, read-out: Activity
[22] = test system: UACC-257; assay: Cytotoxicity against human UACC257 cells assessed as cell growth at 10 uM after 48 hrs by SRB assay relative to control; details: UACC-257, 48 h, read-out: Activity; summary of the method: as §2
[23] = test system: MDA-MB-231; assay: Cytotoxicity against human MDA-MB-231 cells assessed as cell growth at 10 uM after 48 hrs by SRB assay relative to control; details: MDA-MB-231, 48 h, read-out: Activity; summary of the method: as §1
[24] = test system: SF-268; assay: Cytotoxicity against human SF268 cells assessed as cell growth at 10 uM after 48 hrs by SRB assay relative to control; details: SF-268, 48 h, read-out: Activity
[25] = test system: EKVX; assay: Cytotoxicity against human EKVX cells assessed as cell growth at 10 uM after 48 hrs by SRB assay relative to control; details: read-out: Activity; summary of the method: as §1
[26] = test system: SW-620; assay: Cytotoxicity against human SW620 cells assessed as cell growth at 10 uM after 48 hrs by SRB assay relative to control; details: SW-620, 48 h, read-out: Activity; summary of the method: as §2
[27] = test system: HCT-116; assay: Cytotoxicity against human HCT116 cells assessed as cell growth at 10 uM after 48 hrs by SRB assay relative to control; details: HCT-116, 48 h, read-out: Activity; summary of the method: as §1
[28] = test system: M14; assay: Cytotoxicity against human M14 cells assessed as cell growth at 10 uM after 48 hrs by SRB assay relative to control; details: M14, 48 h, read-out: Activity; summary of the method: as §1
[29] = test system: PC-3; assay: Cytotoxicity against human PC3 cells assessed as cell growth at 10 uM after 48 hrs by SRB assay relative to control; details: PC-3, 48 h, read-out: Activity
[30] = test system: HOP-92; assay: Cytotoxicity against human HOP92 cells assessed as cell growth at 10 uM after 48 hrs by SRB assay relative to control; details: HOP-92, 48 h, read-out: Activity; summary of the method: as §1
[31] = test system: A549; assay: Cytotoxicity against human A549 cells assessed as cell growth at 10 uM after 48 hrs by SRB assay relative to control; details: A549, 48 h, read-out: Activity; summary of the method: as §1
[32] = test system: MOLT-4; assay: Cytotoxicity against human MOLT4 cells assessed as cell growth at 10 uM after 48 hrs by SRB assay relative to control; details: MOLT-4, 48 h, read-out: Activity
[33] = test system: SR; assay: Cytotoxicity against human SR cells assessed as cell growth at 10 uM after 48 hrs by SRB assay relative to control; details: read-out: Activity; summary of the method: as §2

Structure (SMILES)	growth at 10 µM [1] [%]	growth at 10 µM [2] [%]	growth at 10 µM [3] [%]	growth at 10 µM [4] [%]	growth at 10 µM [5] [%]	growth at 10 µM [6] [%]	growth at 10 µM [7] [%]	growth at 10 µM [8] [%]	growth at 10 µM [9] [%]	growth at 10 µM [10] [%]	growth at 10 µM [11] [%]	growth at 10 µM [12] [%]	growth at 10 µM [13] [%]	growth at 10 µM [14] [%]	growth at 10 µM [15] [%]	growth at 10 µM [16] [%]	growth at 10 µM [17] [%]	growth at 10 µM [18] [%]	growth at 10 µM [19] [%]	growth at 10 µM [20] [%]	also measured
CCOC(=O)CCCn1c(C)c(C)c2c1N=C(SC)N1CC(=O)N=C21	95	119	121	112	113	95	90	81	97	111	113	108	162	149	115	100	94	129	94	154	growth at 10 µM [21]: 113%; growth at 10 µM [22]: 111%; growth at 10 µM [23]: 112%; growth at 10 µM [24]: 132%; growth at 10 µM [25]: 104%; growth at 10 µM [26]: 110%; growth at 10 µM [27]: 111%; growth at 10 µM [28]: 106%; growth at 10 µM [29]: 103%; growth at 10 µM [30]: 89%; growth at 10 µM [31]: 102%; growth at 10 µM [32]: 98%; growth at 10 µM [33]: 119%
CSC1=Nc2c(c(C)c(C)n2CCCC(=O)O)C2=NC(=O)CN12	86	115	122	114	122	110	111	88	94	112	111	112	113	118	86	105	95	118	93	112	growth at 10 µM [21]: 111%; growth at 10 µM [22]: 120%; growth at 10 µM [23]: 100%; growth at 10 µM [24]: 114%; growth at 10 µM [25]: 105%; growth at 10 µM [26]: 110%; growth at 10 µM [27]: 111%; growth at 10 µM [28]: 110%; growth at 10 µM [29]: 98%; growth at 10 µM [30]: 92%; growth at 10 µM [31]: 117%; growth at 10 µM [32]: 103%; growth at 10 µM [33]: 122%
CCOC(=O)CCCn1c2c(c(C)c1-c1ccccc1)C1=NC(=O)CN1C(SC)=N2	84	116	108	95	98	81	80	85	92	108	114	100	110	109	118	71	90	127	90	96	growth at 10 µM [21]: 99%; growth at 10 µM [22]: 113%; growth at 10 µM [23]: 130%; growth at 10 µM [24]: 105%; growth at 10 µM [25]: 97%; growth at 10 µM [26]: 110%; growth at 10 µM [27]: 112%; growth at 10 µM [28]: 107%; growth at 10 µM [29]: 93%; growth at 10 µM [30]: 80%; growth at 10 µM [31]: 108%; growth at 10 µM [32]: 77%; growth at 10 µM [33]: 94%
CSC1=Nc2c(c(C)c(-c3ccccc3)n2CCCC(=O)O)C2=NC(=O)CN12	92	133	96	98	105	88	83	82	84	131	117	70	109	116	109	102	83	106	99	100	growth at 10 µM [21]: 98%; growth at 10 µM [22]: 99%; growth at 10 µM [23]: 107%; growth at 10 µM [24]: 96%; growth at 10 µM [25]: 95%; growth at 10 µM [26]: 94%; growth at 10 µM [27]: 96%; growth at 10 µM [28]: 104%; growth at 10 µM [29]: 94%; growth at 10 µM [30]: 95%; growth at 10 µM [31]: 101%; growth at 10 µM [32]: 87%
CSC1=Nc2c(c(C)c(-c3ccccc3)n2CCCN2CCN(C)CC2)C2=NC(=O)CN12	86	125	106	98	110	66	51	78	85	97	92	92	96	101	93	86	91	100	93	99	growth at 10 µM [21]: 93%; growth at 10 µM [22]: 100%; growth at 10 µM [23]: 82%; growth at 10 µM [24]: 88%; growth at 10 µM [25]: 96%; growth at 10 µM [26]: 101%; growth at 10 µM [27]: 93%; growth at 10 µM [28]: 100%; growth at 10 µM [31]: 90%; growth at 10 µM [32]: 79%; growth at 10 µM [33]: 70%
CSC1=Nc2c(c(C)c(-c3ccccc3)n2CCCN2CCCCC2)C2=NC(=O)CC(C)N12 (stereo not drawn)	79	57	56	82	39	-51	50	57	36	62	63	67	24	48	81	21	-33	61	12	2	growth at 10 µM [21]: 45%; growth at 10 µM [22]: 41%; growth at 10 µM [23]: 70%; growth at 10 µM [24]: 66%; growth at 10 µM [25]: 42%; growth at 10 µM [26]: 62%; growth at 10 µM [27]: 43%; growth at 10 µM [28]: 60%; growth at 10 µM [31]: 32%; growth at 10 µM [32]: 68%; growth at 10 µM [33]: 2%
